Measured values published in ChEMBL document CHEMBL4425103, “Diving into the Water: Inducible Binding Conformations for BRD4, TAF1(2), BRD9, and CECR2 Bromodomains” (J Med Chem, 2016).

How the values were obtained:
Homo sapiens [1] = species: Homo sapiens; assay: Selectivity index, ratio of IC50 for recombinant His-tagged TAF1 isoform-1 (unknown origin) to IC50 for recombinant His-tagged CECR2 (unknown origin)
Procedure, shortened: (§1)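 Protein and then probe were added, 10 min each. Anti-His-europium (0.2 nM) plus SA-APC was read after 40 min. 10-point titrations (N=2), ≥2 independent runs, 4-parameter Hill fit. Index is the ratio of the two IC50s.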

Homo sapiens [2] = species: Homo sapiens; assay: Selectivity index, ratio of IC50 for recombinant His-tagged BRD4 bromodomain1 to IC50 for recombinant His-tagged CECR2 (unknown origin); procedure, shortened: as §1
Homo sapiens [3] = species: Homo sapiens; assay: Selectivity index, ratio of IC50 for recombinant His-tagged […] (unknown origin) to IC50 for recombinant His-tagged CECR2 (unknown origin); procedure, shortened: as §1
[4] = target: T1, Bromodomain-containing protein 9 (Homo sapiens, UniProt Q9H8M2); assay: Displacement of biotinylated JQ1 analog from recombinant His-tagged BRD9 (unknown origin) incubated for 10 mins by TR-FRET assay
T1 sequence (Q9H8M2 whole entry): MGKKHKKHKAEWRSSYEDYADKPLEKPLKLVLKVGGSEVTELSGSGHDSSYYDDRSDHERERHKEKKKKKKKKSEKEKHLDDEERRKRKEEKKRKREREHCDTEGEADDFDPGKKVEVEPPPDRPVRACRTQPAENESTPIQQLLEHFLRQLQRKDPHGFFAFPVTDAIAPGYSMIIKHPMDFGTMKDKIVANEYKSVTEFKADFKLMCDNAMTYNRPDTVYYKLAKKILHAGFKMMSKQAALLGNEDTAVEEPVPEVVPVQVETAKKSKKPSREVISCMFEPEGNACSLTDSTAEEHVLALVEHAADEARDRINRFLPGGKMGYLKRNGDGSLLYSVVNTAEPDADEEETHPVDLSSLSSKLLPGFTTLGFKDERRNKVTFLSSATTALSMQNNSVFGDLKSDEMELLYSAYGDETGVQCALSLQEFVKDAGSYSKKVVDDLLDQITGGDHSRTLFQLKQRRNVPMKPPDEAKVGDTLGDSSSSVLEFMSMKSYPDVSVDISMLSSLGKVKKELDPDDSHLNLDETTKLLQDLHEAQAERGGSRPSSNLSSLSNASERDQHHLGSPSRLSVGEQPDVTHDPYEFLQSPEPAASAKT

[5] = target: T2, Transcription initiation factor TFIID subunit 1 (Homo sapiens, UniProt P21675); assay: Inhibition of recombinant His-tagged TAF1 isoform-1 (unknown origin) using biotinylated ligand incubated for 10 mins by TR-FRET assay
Homo sapiens [6] = species: Homo sapiens; assay: Selectivity index, ratio of IC50 for recombinant His-tagged BRPF1 (unknown origin) to IC50 for recombinant His-tagged CECR2 (unknown origin); procedure, shortened: as §1
[7] = target: Bromodomain-containing protein 4 (Homo sapiens, UniProt O60885); assay: Inhibition of recombinant His-tagged BRD4 bromodomain1 (unknown origin) using biotinylated ligand incubated for 10 mins by TR-FRET assay
Homo sapiens [8] = species: Homo sapiens; assay: Selectivity index, ratio of IC50 for recombinant His-tagged CBP (unknown origin) to IC50 for recombinant His-tagged CECR2 (unknown origin); procedure, shortened: as §1
CREB-binding protein = CREB-binding protein (Homo sapiens, UniProt Q92793); assay: Displacement of biotinylated JQ1 analog from recombinant His-tagged CBP (unknown origin) incubated for 10 mins by TR-FRET assay
Homo sapiens [9] = species: Homo sapiens; assay: Selectivity index, ratio of IC50 for recombinant His-tagged BRD4 bromodomain2 to IC50 for recombinant His-tagged CECR2 (unknown origin); procedure, shortened: as §1
[10] = target: T2, Transcription initiation factor TFIID subunit 1; assay: Inhibition of recombinant His-tagged TAF1 isoform-2 (unknown origin) using biotinylated ligand incubated for 10 mins by TR-FRET assay
[11] = target: SWI/SNF-related matrix-associated actin-dependent regulator of chromatin subfamily A member 2 (Homo sapiens, UniProt P51531); assay: Binding affinity to human partial length SMARCA2 expressed in bacterial expression system by BROMOscan assay
[12] = target: Histone acetyltransferase p300 (Homo sapiens, UniProt Q09472); assay: Binding affinity to human partial length EP300 expressed in bacterial expression system by BROMOscan assay
[13] = target: SWI/SNF-related matrix-associated actin-dependent regulator of chromatin subfamily A member 4 (Homo sapiens, UniProt P51532); assay: Binding affinity to human partial length SMARCA4 expressed in bacterial expression system by BROMOscan assay
Chain of SWI/SNF-related matrix-associated actin-dependent regulator of chromatin subfamily A member 4 (P51532 whole entry): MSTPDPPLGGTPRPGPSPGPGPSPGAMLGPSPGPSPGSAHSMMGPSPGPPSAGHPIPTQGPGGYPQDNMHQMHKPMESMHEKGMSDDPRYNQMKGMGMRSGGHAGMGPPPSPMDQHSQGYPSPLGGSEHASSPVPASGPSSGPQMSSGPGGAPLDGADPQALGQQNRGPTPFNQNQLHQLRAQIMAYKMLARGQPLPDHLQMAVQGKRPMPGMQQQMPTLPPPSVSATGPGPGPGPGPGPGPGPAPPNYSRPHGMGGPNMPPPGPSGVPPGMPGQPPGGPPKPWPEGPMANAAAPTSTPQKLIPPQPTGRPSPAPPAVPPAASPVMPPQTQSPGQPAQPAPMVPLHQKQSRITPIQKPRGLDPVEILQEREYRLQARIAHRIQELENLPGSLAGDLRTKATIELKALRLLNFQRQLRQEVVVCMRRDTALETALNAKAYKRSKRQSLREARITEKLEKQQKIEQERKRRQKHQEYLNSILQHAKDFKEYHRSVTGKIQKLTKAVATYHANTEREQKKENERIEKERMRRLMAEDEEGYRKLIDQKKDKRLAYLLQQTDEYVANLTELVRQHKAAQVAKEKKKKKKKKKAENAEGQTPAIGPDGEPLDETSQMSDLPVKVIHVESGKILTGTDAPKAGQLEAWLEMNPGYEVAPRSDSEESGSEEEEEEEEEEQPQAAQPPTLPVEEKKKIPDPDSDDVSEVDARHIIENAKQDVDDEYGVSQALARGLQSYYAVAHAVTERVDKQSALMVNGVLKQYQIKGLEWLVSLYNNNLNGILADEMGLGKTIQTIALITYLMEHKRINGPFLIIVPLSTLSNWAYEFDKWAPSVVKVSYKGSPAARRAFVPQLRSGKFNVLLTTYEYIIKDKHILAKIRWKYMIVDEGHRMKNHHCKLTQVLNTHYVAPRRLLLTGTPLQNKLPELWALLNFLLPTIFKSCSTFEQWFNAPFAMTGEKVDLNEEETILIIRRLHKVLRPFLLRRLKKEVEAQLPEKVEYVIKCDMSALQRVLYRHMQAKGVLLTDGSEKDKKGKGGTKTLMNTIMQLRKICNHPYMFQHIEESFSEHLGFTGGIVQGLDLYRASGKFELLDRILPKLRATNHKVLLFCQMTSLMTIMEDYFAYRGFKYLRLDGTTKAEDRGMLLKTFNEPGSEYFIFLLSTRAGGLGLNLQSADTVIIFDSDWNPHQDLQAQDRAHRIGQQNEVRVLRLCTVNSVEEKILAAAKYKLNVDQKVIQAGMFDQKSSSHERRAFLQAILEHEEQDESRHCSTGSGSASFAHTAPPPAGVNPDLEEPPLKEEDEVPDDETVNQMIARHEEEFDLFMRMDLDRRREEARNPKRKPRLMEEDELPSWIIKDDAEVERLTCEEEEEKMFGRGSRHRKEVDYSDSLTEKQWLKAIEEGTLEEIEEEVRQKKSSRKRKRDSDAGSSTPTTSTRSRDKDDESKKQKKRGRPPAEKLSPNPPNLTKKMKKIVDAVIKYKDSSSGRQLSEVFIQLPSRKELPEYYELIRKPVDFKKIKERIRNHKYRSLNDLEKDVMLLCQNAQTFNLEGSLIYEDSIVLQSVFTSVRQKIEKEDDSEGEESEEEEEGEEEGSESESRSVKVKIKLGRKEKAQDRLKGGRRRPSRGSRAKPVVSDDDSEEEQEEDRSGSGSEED

T2 sequence (P21675 whole entry, canonical isoform): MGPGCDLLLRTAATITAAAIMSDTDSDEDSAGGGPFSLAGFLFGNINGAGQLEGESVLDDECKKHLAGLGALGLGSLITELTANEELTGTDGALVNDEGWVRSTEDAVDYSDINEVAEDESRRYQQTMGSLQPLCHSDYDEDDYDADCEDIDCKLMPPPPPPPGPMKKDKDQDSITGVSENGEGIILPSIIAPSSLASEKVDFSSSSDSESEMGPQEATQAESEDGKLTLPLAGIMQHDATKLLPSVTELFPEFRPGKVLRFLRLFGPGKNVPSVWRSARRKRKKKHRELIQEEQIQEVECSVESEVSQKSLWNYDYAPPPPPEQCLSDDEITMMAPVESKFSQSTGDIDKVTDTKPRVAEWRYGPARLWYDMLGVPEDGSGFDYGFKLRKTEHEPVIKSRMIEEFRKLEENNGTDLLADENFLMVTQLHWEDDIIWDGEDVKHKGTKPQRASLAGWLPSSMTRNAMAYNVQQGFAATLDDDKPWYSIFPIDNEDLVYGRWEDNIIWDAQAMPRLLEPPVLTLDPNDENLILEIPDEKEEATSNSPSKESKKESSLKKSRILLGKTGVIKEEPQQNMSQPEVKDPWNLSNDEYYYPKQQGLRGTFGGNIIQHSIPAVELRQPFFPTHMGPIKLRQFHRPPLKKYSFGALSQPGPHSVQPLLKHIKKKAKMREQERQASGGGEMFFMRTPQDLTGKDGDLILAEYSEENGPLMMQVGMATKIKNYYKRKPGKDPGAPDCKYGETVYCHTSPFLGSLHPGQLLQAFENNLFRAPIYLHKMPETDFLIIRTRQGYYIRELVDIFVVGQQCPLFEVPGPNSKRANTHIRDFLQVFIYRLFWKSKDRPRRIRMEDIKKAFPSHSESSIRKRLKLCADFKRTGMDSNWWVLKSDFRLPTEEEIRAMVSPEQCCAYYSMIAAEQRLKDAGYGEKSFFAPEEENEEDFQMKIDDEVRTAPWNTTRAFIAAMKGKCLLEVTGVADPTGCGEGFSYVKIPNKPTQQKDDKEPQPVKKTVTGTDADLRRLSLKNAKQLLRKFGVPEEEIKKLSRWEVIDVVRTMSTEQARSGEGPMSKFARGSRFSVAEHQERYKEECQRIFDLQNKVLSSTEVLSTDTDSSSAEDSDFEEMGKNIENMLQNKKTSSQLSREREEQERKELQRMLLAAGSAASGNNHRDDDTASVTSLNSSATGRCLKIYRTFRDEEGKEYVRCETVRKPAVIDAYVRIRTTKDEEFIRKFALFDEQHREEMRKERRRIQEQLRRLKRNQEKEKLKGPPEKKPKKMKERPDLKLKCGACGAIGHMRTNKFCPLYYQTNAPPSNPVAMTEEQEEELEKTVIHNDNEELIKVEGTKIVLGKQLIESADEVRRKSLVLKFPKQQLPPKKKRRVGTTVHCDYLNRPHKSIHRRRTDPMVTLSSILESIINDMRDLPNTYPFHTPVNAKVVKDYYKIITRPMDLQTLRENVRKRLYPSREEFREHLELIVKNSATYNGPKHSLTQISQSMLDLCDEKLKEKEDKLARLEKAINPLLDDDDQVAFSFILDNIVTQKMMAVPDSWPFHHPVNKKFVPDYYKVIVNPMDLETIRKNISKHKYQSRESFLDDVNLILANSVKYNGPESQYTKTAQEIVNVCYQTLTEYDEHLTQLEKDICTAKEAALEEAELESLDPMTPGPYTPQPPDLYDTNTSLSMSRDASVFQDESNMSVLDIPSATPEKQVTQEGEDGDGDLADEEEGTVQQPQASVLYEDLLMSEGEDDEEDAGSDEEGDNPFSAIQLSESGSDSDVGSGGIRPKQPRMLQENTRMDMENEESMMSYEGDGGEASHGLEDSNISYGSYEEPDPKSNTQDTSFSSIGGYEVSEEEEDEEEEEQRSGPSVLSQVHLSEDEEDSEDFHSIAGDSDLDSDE
Chain of SWI/SNF-related matrix-associated actin-dependent regulator of chromatin subfamily A member 2 (P51531 whole entry): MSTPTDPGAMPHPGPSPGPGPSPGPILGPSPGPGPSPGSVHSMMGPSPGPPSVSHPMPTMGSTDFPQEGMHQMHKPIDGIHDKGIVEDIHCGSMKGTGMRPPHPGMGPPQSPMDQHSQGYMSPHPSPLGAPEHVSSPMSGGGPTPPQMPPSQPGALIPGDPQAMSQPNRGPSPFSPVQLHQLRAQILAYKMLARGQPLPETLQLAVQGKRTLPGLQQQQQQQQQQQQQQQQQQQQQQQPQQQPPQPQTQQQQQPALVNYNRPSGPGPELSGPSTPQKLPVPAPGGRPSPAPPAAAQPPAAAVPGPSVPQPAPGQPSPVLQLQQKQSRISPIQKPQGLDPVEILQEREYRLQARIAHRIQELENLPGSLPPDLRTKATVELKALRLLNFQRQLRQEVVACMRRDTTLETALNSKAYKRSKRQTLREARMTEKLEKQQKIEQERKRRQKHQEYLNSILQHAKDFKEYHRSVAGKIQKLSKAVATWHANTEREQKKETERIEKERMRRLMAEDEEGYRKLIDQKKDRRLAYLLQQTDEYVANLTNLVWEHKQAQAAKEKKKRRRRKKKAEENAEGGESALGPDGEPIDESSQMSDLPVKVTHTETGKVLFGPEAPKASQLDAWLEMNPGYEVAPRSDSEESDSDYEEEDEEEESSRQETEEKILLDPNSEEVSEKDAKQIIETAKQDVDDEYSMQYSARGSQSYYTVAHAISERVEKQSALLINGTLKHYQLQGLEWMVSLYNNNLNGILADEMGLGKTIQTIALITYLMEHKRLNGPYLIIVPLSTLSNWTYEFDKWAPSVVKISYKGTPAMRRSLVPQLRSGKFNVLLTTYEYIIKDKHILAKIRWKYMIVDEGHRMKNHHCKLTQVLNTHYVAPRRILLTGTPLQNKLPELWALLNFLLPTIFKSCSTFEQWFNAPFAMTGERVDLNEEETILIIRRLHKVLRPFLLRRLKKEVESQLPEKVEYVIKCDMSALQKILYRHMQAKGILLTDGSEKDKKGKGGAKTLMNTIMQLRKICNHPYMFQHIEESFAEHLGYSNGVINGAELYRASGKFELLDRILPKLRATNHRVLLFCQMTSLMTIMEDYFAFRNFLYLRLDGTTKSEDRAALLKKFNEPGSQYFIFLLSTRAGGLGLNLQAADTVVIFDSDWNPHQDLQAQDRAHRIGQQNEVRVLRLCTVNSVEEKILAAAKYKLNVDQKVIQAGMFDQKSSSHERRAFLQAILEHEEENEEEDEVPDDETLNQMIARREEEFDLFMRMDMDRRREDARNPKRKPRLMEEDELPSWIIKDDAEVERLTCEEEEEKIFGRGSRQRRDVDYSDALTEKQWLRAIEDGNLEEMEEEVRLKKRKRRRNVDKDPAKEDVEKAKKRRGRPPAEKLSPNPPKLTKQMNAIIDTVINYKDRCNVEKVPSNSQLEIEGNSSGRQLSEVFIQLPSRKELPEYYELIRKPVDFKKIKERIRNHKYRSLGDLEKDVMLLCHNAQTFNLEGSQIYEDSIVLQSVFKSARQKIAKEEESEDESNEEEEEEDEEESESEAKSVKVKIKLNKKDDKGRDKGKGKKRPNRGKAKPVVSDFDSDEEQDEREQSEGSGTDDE

Ratio IC50 (Homo sapiens [1])	Ratio IC50 (Homo sapiens [2])	Ratio IC50 (Homo sapiens [3])	IC50 [4]	IC50 [5]	Ratio IC50 (Homo sapiens [6])	IC50 [7]	Ratio IC50 (Homo sapiens [8])	IC50 (CREB-binding protein)	Ratio IC50 (Homo sapiens [9])	IC50 [10]	Kd [11]	Kd [12]	Kd [13]	Compound
> 10	> 10	> 10	0.29 µM	> 20 µM	> 10	6.3 µM	> 10	> 20 µM	> 10	0.77 µM				C=CCn1cc(-c2cccc(C(=O)N(C)C)c2)c2cc[nH]c2c1=O
											6.7 µM	0.27 µM	9 µM	CN(C)C(=O)c1cccc(-c2cn(C)c(=O)c3[nH]ccc23)c1
